Bioassay records from PubChem.
PfHsp90 yeast 2: inhibits growth of yeast expressing Plasmodium falciparum Hsp90; 310,000 tested, 0.32% active; S. cerevisiae expressing PfHsp90, BacTiter-Glo ATP, 48 h; yeast lacking PDR1 and PDR3 efflux regulators; inhibition, % at 9.4 µM;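 active = every replicate shows inhibition above about 80%, whatever the replicate mean, limit read from the data; inconclusive = mean inhibition reaches the set limit but some replicate falls short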;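 also: 0% = DMSO neutral controls and 100% = 20 µM radicicol positive controls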
HIV Env fusion: blocks HIV Env-driven cell-cell fusion; HeLa-JRFL Env/CEM21 cell fusion, luciferase; inhibition, % at 12.3 µM; 360,000 tested, 1.1% active; AID 651610;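 active = mean replicate inhibition score of at least 50 and every replicate individually at or above 50; inconclusive = only one of the two criteria met; inactive = mean below 50 and not all replicates reaching 50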;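 also: 0% = plate neutral controls and 100% = maraviroc near 300 nM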
Rtt109 HAT inh: blocks Candida albicans Rtt109/Vps75 acetyltransferase activity. inhibition, % at 34.9 µM. 330,000 tested, 0.16% active. purified Rtt109/Vps75, ThioGlo CoA-SH fluorescence, 4 h. AID 540336. Q5AAJ8;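 active = inhibition of at least 50% in every replicate; inconclusive = best replicate reaches 50% inhibition but some replicates fall short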
Target sequence (Q5AAJ8 whole entry, looked up): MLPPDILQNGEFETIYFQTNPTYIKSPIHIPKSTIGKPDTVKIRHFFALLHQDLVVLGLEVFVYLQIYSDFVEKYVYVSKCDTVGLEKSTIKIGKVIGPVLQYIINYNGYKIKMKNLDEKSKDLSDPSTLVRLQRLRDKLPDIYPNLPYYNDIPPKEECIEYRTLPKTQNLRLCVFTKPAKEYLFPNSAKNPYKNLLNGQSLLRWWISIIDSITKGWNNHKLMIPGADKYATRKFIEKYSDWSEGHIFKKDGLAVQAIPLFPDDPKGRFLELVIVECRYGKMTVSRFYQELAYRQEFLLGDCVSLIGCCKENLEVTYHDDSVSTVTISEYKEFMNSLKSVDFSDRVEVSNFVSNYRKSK
Arrestin-AP2 inh: human beta-arrestin and AP2 interaction inhibition; FITC-arrestin peptide / GST-AP2 beads, flow cytometry; AP2 beta2 appendage carries R879A mutation; inhibition, % at 10 µM; 340,000 tested, 0.31% active;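 active = inhibition above a set limit, near 3 SD of compounds lacking own fluorescence, cut at about 54% in these data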;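 also: plate controls were DMSO wells for no effect and 5 µM unlabelled arrestin peptide for full effect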
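System: GST-AP2 R879A bound to glutathione beads, E. coli-expressed. Also added: 50 nM FITC-arrestin peptide. Schedule: compound with beads 12 min RT, then probe 1 h RT. Signal: bead flow cytometry, FITC channel. Read-out basis: percent response.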
PAX8 inh HTS: inhibitors of PAX8 transcriptional activity in RMG-I cells. RMG-I TPO-luciferase reporter, SteadyGlo, 24 h. inhibition, % at 12.6 µM. 360,000 tested, 1.2% active. AID 652154;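 active = mean replicate inhibition at least 60% with every replicate also reaching 60%; inconclusive = only one of the two criteria is met; inactive = mean below 60% and not all replicates reaching 60%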;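 also: luciferase light reporting Pax8 driven TPO promoter activity; plate controls were median of neutral control wells for no effect and mitoxantrone controls for full effect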
N-glyco inh: blocks N-linked glycosylation in D54 reporter cells; 360,000 tested, 0.23% active; reporter increase, % at 12.5 µM; AID 588692; D54 ERlucT glycosylation luciferase reporter, 24 h; percent of 100 nM tunicamycin response;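 active = mean luciferase reporter signal, scaled so untreated is 0 and the glycosylation-blocking control 100, at or above a set limit in every replicate; inconclusive = mean reaches the limit but not every replicate does; inactive = mean below the limit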;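 also: luciferase carries N-glycosylation sites so blocking glycosylation raises the light; 0% = median of neutral control wells and 100% = median of 100 nM tunicamycin wells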
* = called active by the depositor; u = inconclusive; x = no result given; ! = repeats disagree; [ ] = another dose, or the depositor's remark. Compounds with a hit are over-represented: about 2.3% of the library has one in this group of screens.

SMILES | PfHsp90 yeast 2 | HIV Env fusion | Rtt109 HAT inh | Arrestin-AP2 inh | PAX8 inh HTS | N-glyco inh
CCCN(CC1CC1)C(=O)CSc1ncnc2sc(C)c(C)c12 | x | 69* | 8 | 1 | x | 0
O=C(CSc1nnc(Cc2cccs2)n1C1CCCCC1)N1CCN(C(=O)c2ccco2)CC1 | -9 | -1 | 51* | 12 | 74* | 0
CC(C)(C)n1nc(Cc2cccc3ccccc23)c2c(N)ncnc21 | -14 | 82* | 13 | 39 | 17 | -7
C[C@@H]1CCCCO[C@H](CN(C)Cc2ccc(C(F)(F)F)cc2)[C@@H](C)CN([C@H](C)CO)C(=O)c2cc(NC(=O)Nc3ccc(C(F)(F)F)cc3)ccc2O1 | x | 12[16.7 µM] | x | x | -9 | x
O=C(C[C@@H]1CC[C@H]2[C@@H](COC[C@H](O)CN2CC2CC2)O1)NCc1ccc(Cl)cc1 | x | x | x | x | -5 | x
CCN1CCN(S(=O)(=O)c2ccc(Cl)c(C(=O)Nc3ccccc3N3CCCC3)c2)CC1 | 13 | 80* | 5 | 7 | x | -3
CCN1C/C(=C/c2ccc(OC)c(O)c2)C(=O)/C(=C/c2ccc(OC)c(O)c2)C1 | 10 | -116 | -4 | 28 | 18 | 24
COCCN(CC(=O)NC1CCCCC1)C(=O)/C=C/C(=O)c1ccc(OC)cc1O | 6 | -184 | -5 | -3 | 91* | -21
C[C@@H]1CN([C@@H](C)CO)C(=O)c2cccc(NS(=O)(=O)c3cccs3)c2O[C@@H]1CN(C)Cc1ccc(C(F)(F)F)cc1 | x | 68*[16.7 µM] | x | x | 1 | x
CS(=O)(=O)Nc1ccc2c(c1)[C@H]1C[C@H](CC(=O)NCC(F)(F)F)O[C@@H](CO)[C@H]1O2 | x | -8[16.7 µM] | x | x | -5 | x
Cc1noc(C)c1S(=O)(=O)Nc1ccc2c(c1)C(=O)N([C@@H](C)CO)C[C@@H](C)[C@H](CN(C)Cc1ccc(Cl)c(Cl)c1)OCCCC[C@@H](C)O2 | x | -2[16.7 µM] | x | x | 69* | x
CN1c2ccc(C3=CCCCC3)cc2[C@@H]2[C@@H](CCN2C(=O)C2CCCCC2)[C@H]1CO | x | -16[16.7 µM] | x | x | 33 | x
Cc1ccc(S(=O)(=O)Nc2cccc3c2O[C@H](CN(C)Cc2ccc4c(c2)OCO4)[C@H](C)CN([C@H](C)CO)C3=O)cc1 | x | 17[16.7 µM] | x | x | -5 | x
COc1ccc(OC)c2sc(N(CCCN(C)C)C(=O)CCS(=O)(=O)c3ccccc3)nc12 | x | 27 | 83* | 13 | 108* | -12
CCOc1ccc2c(c1)C(C)=CC(C)(C)N2S(=O)(=O)c1ccc(NC(C)=O)cc1 | 17 | -135 | 15 | -14 | 88* | 19
Cc1ccc(O)c(N=Nc2nccs2)c1 | 112* | x | 3 | -4 | 28 | 9
CC(C)c1cccc(NC(=O)C[C@H]2CC[C@H]3[C@@H](COc4ccc(NC(=O)NCc5ccccc5)cc4C(=O)N3C)O2)c1 | x | x | x | x | 64* | x
Cc1ccccc1S(=O)(=O)N1CCCCN2[C@H](CO)[C@H](c3ccc(-c4ccccc4)cc3)[C@@H]2C1 | x | x | x | x | 9 | x
COCCn1c(SC(C)C(=O)NC2CCCCC2C)nc2ccccc2c1=O (centres undefined) | x | 75* | 7 | -2 | x | 1
COc1ccc(CCNC(=O)COC(=O)c2cccs2)cc1OC | 24 | 3 | 4 | 2 | -29 | 2
COc1ccc(-c2cn3c(C)c(C(=O)Nc4cccc(NC(C)=O)c4)sc3n2)cc1 | 6 | 71* | 13 | 2 | x | 1
C[C@H]1CCCCO[C@H](CN(C)Cc2ccc(C(F)(F)F)cc2)[C@@H](C)CN([C@@H](C)CO)C(=O)c2cc(NC(=O)c3ccncc3)ccc2O1 | x | -19[16.7 µM] | x | x | 28 | x
CN1C(=O)c2cc(NC(=O)c3cccs3)ccc2OC[C@H]2O[C@H](CC(=O)NCC3CC3)CC[C@@H]21 | x | -5[16.7 µM] | x | x | 8 | x
C[C@H]1CCCCO[C@H](CN(C)C(=O)Nc2ccc(F)cc2)[C@@H](C)CN([C@@H](C)CO)C(=O)c2cc(NC(=O)Nc3ccc(F)cc3)ccc2O1 | x | 62*[16.7 µM] | x | x | -10 | x
CCOC(=O)N1CCN(C(=O)CSCc2ccc(C)cc2)CC1 | 13 | x | 6 | 24 | x | 1
SMILES | PfHsp90 yeast 2 | HIV Env fusion | Rtt109 HAT inh | Arrestin-AP2 inh | PAX8 inh HTS | N-glyco inh
CO[C@H]1CN(C)C(=O)c2ccc(NS(=O)(=O)c3cn(C)cn3)cc2OC[C@H](C)N(CC2CC2)C[C@@H]1C | x | 10[16.7 µM] | x | x | x | x
C[C@H](CO)N1C[C@H](C)[C@@H](CN(C)S(=O)(=O)c2ccc(F)cc2)OCCCC[C@H](C)Oc2ccc(NC(=O)c3ccncc3)cc2C1=O | x | -10[16.7 µM] | x | x | x | x
Cc1cc2c3c(c1C)C1(C(=O)N3C(C)(C)CC2C)C(C#N)=C(N)Oc2cc(O)ccc21 (centres undefined) | 3 | 62* | 4 | -9 | x | -2
CC(C)NC(=O)Nc1ccc2c(c1)C(=O)N([C@H](C)CO)C[C@H](C)[C@@H](CN(C)Cc1ccc(Cl)c(Cl)c1)OCCCC[C@@H](C)O2 | x | 10[16.7 µM] | x | x | -14 | x
O=S(=O)(NCC[C@H]1CC[C@H](NS(=O)(=O)c2ccccc2Cl)[C@@H](CO)O1)c1ccc(Cl)cc1 | x | -4[16.7 µM] | x | x | 14 | x
Cc1cccc(C)c1NC(=O)COC(=O)c1ccc([N+](=O)[O-])o1 | 87* | -6 | 2 | -14 | 23 | 2
COc1ccc(S(=O)(=O)N(C)C[C@H]2OCCCC[C@@H](C)Oc3ccc(NS(=O)(=O)c4c(C)noc4C)cc3C(=O)N([C@H](C)CO)C[C@H]2C)cc1 | x | 14[16.7 µM] | x | x | 77* | x
CCc1ccc(-c2nnn(CCC(=O)OC)n2)cc1 | -43 | 65* | 8 | 1 | -24 | 0
C[n+]1c(-c2ccccc2)cc2c(=Cc3ccccc3)c3ccccc3n21 | -7 | 46 | -10 | 0 | 115* | 14
Cc1noc(C)c1NC(=O)Nc1ccc2c(c1)C(=O)N([C@H](C)CO)C[C@@H](C)[C@@H](CN(C)Cc1ccc3c(c1)OCO3)O2 | x | x | x | x | -6 | x
Cc1cccc2sc(N(CCCN(C)C)C(=O)CN3C(=O)c4ccccc4C3=O)nc12 | 2 | -6 | -2 | -5 | -2 | 0
